From article PMC9553801 (Clinical Pharmacokinetics, 2022)
“And” between values parts separate entries of the source, which are not always exact repeats. Equal values may be shown once. Read-outs that look alike come from different tables or passages of the source.

Legend:
[1] = format: in vivo, human; conditions: for AUC / AUC(0-t) / AUC(0-inf) / Cmax / Tmax / half-life: human, plasma, po, 60 mg; for AUC: AUC96, single oral 60 mg; for AUC / AUC(0-t) / AUC(0-inf) / Cmax / %Urt (percentage dose recovered in urine) / CLT/F (apparent total body clearance): adjusted geometric mean (%CV); for AUC(0-t): AUCt; for AUC(0-t) / AUC(0-inf) / Cmax / Tmax / half-life / %Urt (percentage dose recovered in urine) / CLT/F (apparent total body clearance): single oral 60 mg; for Cmax: n = 8; for Tmax: median (minimum–maximum); for half-life: T½ (terminal plasma half-life), mean (SD)
Method in brief: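 There were three eGFR-defined groups (MDRD; n = 8 each, matched by age, weight and sex). Each participant received one oral 60 mg dose after a standard meal, with serial plasma and urine collection. Plasma concentrations were measured by validated LC-MS/MS. Urine recovery was the sum of concentration × urine volume per collection interval, expressed as % of dose. CLT/F came from plasma concentration-time data. Values are adjusted geometric mean (%CV).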

[2] = Milvexian plasma protein binding by LC-MS/MS; format: in vitro ADME, human; conditions: adjusted geometric mean (%CV); for fraction unbound: human, plasma, %fu (fraction of unbound drug)
Method in brief: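 The severe group had eGFR < 30 mL/min/1.73 m2 (MDRD) and no dialysis, and received a single oral 60 mg dose after a standard meal. A designated protein-binding blood sample was analysed for […] test compound by validated LC-MS/MS. Results were reported as adjusted geometric mean (%CV).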

Safety and tolerability = format: in vivo, human; conditions: for Any AE / Headache / Somnolence: single oral 60 mg
aPTT = test: Activated partial thromboplastin time; format: in vivo, human; conditions: for aPTT percentage change from baseline at mean peak: single oral 60 mg
Method in brief: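 Participants (n = 8 per group) were grouped by eGFR (MDRD formula): normal ≥ 90, moderate ≥ 30 to ≤ 59, or severe < 30 mL/min/1.73 m2 (not on dialysis). They were matched by age, body weight and sex. Each received a single oral dose of test compound after a standard meal. aPTT was an exploratory PD biomarker, measured by a validated central-laboratory assay. Baseline was predose Day 1.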

[3] = Linear regression of log-transformed PK parameters versus eGFR or CrCL; format: in vivo, human; conditions: for increase in overall exposure: regression analysis
[4] = previous first-in-human study; cited from earlier work
[5] = patients undergoing dialysis compared with healthy participants; cited from earlier work
[6] = patients with severe renal impairment (CrCL of 15 mL/min) compared with healthy participants; cited from earlier work
[7] = single dose 60 mg, all 24 participants
[8] = moderate renal impairment, n = 8
[9] = CrCL 30 vs CrCL 90 mL/min, CrCL-based regression
[10] = eGFR 15 vs eGFR 90 mL/min/1.73 m^2, eGFR-based regression
[11] = eGFR 30 vs eGFR 90 mL/min/1.73 m^2, eGFR-based regression

C[C@@H]1CCC[C@H](n2cnc(-c3cc(Cl)ccc3-n3cc(Cl)nn3)cc2=O)c2cc(ccn2)-c2c(cnn2C(F)F)NC1=O [milvexian, Milvexian]
AUC ([1]; moderate renal impairment): 5020 ng·h/mL
AUC ([1]; normal renal function): 3880 ng·h/mL
AUC ([1]; severe renal impairment): 7170 ng·h/mL
AUC(0-t) ([1]; moderate renal impairment): 5000 ng·h/mL
AUC(0-t) ([1]; normal renal function): 3860 ng·h/mL
AUC(0-t) ([1]; severe renal impairment): 7090 ng·h/mL
AUC(0-inf) ([1]; moderate renal impairment): 5150 ng·h/mL
AUC(0-inf) ([1]; normal renal function): 3920 ng·h/mL
AUC(0-inf) ([1]; severe renal impairment): 7410 ng·h/mL
Cmax ([1]; moderate renal impairment (eGFR ≥ 30 to ≤ 59)): 406 ng/mL
Cmax ([1]; normal renal function (eGFR ≥ 90)): 462 ng/mL
Cmax ([1]; severe renal impairment (eGFR < 30)): 462 ng/mL
Tmax ([1]; moderate renal impairment): 4.75 h
Tmax ([1]; normal renal function): 4.5 h
Tmax ([1]; severe renal impairment): 5 h
half-life ([1]; moderate renal impairment): 18 h
half-life ([1]; normal renal function): 13.8 h
half-life ([1]; severe renal impairment): 17.7 h
%Urt (percentage dose recovered in urine) ([1]; moderate renal impairment): 7.64 (33) %
CLT/F (apparent total body clearance) ([1]; moderate renal impairment): 11.6 L/h and 11.6 (32) L/h
%Urt (percentage dose recovered in urine) ([1]; normal renal function): 10.5 (45) %
CLT/F (apparent total body clearance) ([1]; normal renal function): 15.3 L/h and 15.3 (36) L/h
%Urt (percentage dose recovered in urine) ([1]; severe renal impairment): 3.14 (75) %
CLT/F (apparent total body clearance) ([1]; severe renal impairment): 8.10 L/h and 8.10 (37) L/h
fraction unbound ([2]; moderate renal impairment): 0.0881
fraction unbound ([2]; normal renal function): 0.0885
fraction unbound ([2]; severe renal impairment): 0.084
%Protein binding ([2]; severe renal impairment): 91.5 (1) %
participants reporting headache (Safety and tolerability; [7]): 8.3%
participants reporting one AE (Safety and tolerability; [7]): 12.5%
participants reporting somnolence (Safety and tolerability; [7]): 4.2%
bleeding events (Safety and tolerability; single dose 60 mg, all renal function groups): No bleeding events were reported
Any AE (Safety and tolerability; [8]): 1 (12.5) n (%)
Headache (Safety and tolerability; [8]): 1 (12.5) n (%)
Somnolence (Safety and tolerability; [8]): 0 n (%)
Any AE (Safety and tolerability; normal renal function, n = 8): 1 (12.5) n (%)
Headache (Safety and tolerability; normal renal function, n = 8): 0 n (%)
Somnolence (Safety and tolerability; normal renal function, n = 8): 1 (12.5) n (%)
Any AE (Safety and tolerability; severe renal impairment, n = 8): 1 (12.5) n (%)
Headache (Safety and tolerability; severe renal impairment, n = 8): 1 (12.5) n (%)
Somnolence (Safety and tolerability; severe renal impairment, n = 8): 0 n (%)
Any AE (Safety and tolerability; total, N = 24): 3 (12.5) n (%)
Headache (Safety and tolerability; total, N = 24): 2 (8.3) n (%)
Somnolence (Safety and tolerability; total, N = 24): 1 (4.2) n (%)
aPTT percentage change from baseline at mean peak (aPTT; moderate renal impairment, 5 h postdose): 97%
aPTT percentage change from baseline at mean peak (aPTT; normal renal function, 5 h postdose): 127%
aPTT percentage change from baseline at mean peak (aPTT; severe renal impairment, 6 h postdose): 100%
effect on aPTT (aPTT; single oral dose, all renal function groups): concentration-dependent prolongation of aPTT
increase in AUCt ([3]; CrCL 15 vs CrCL 90 mL/min, CrCL-based regression): 49%
increase in AUCt [3, 9]: 38%
increase in AUC∞ [3, 9]: 40%
increase in AUCt [3, 10]: 50%
increase in AUC∞ [3, 10]: 54%
increase in AUCt [3, 11]: 39%
increase in AUC∞ [3, 11]: 41%
increase in overall exposure ([3]; moderate renal impairment group): approximately 40%
increase in overall exposure ([3]; severe renal impairment group): ~50%
renal excretion [4]: below 20%

O=C(NC[C@H]1CN(c2ccc(N3CCOCC3=O)cc2)C(=O)O1)c1ccc(Cl)s1 [rivaroxaban]
increase in exposure [5]: 56%

COc1ccc(-n2nc(C(N)=O)c3c2C(=O)N(c2ccc(N4CCCCC4=O)cc2)CC3)cc1 [apixaban]
increase in exposure [6]: 44%
